Measured values taken from ChEMBL document CHEMBL4665848, “Constituents of Bupleurum praealtum and Bupleurum veronense with Potential Immunomodulatory Activity” (J Nat Prod, 2020).
Activity calls are given as the source filed them. The calls are words filed in the database; no cut-off is given here.

Key:
[1] = Cytotoxicity against Wistar rat splenocytes assessed as reduction in cell viability at 10^-5 to 10^-1 mM after 24 hrs by MTT assay; assay type: tissue-based; settings: splenocyte, dose 0.00001-0.1 mM
Outline: (§1)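 Freshly isolated primary rat spleen lymphocytes and peritoneal macrophages, cultured separately. Read-out is MTT metabolism, taken as mitochondrial reductase activity. Values are mean percentages with SD, relative to RPMI-treated control cells.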

[2] = Cytotoxicity against Wistar rat splenocytes assessed as lysosomal activity at 10^-5 to 10^-1 mM after 24 hrs by neutral red dye-based assay; assay type: tissue-based; settings: splenocyte, dose 0.00001-0.1 mM
Outline: (§2)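 Freshly isolated primary rat splenocytes and peritoneal macrophages. Read-out is neutral red accumulation, taken as lysosomal function. Results are compared with RPMI-treated control cells.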

Peritoneal macrophage [3] = assay: Cytotoxicity against Wistar rat peritoneal macrophages assessed as reduction in cell viability at 10^-5 to 10^-1 mM after 24 hrs by MTT assay; assay type: cell-based; settings: dose 0.00001-0.1 mM; outline: as §1
Peritoneal macrophage [4] = assay: Cytotoxicity against Wistar rat peritoneal macrophages assessed as assessed as lysosomal activity at 10^-5 to 10^-1 mM after 24 hrs by neutral red dye-based assay; assay type: cell-based; settings: dose 0.00001-0.1 mM; outline: as §2
Peritoneal macrophage [5] = assay: Inhibition of MPO in Wistar rat peritoneal macrophages assessed as oxidation of 1,2-diaminobenzene at 10^-5 to 10^-1 mM; assay type: tissue-based; settings: dose mM 0.00001-0.1, time 24.0 hrs
[6] = Cytotoxicity against Wistar rat splenocytes assessed as lysosomal activity at 100 uM after 24 hrs by neutral red dye-based assay; assay type: tissue-based; settings: splenocyte; outline: as §2
Peritoneal macrophage [7] = assay: Cytotoxicity against Wistar rat peritoneal macrophages assessed as lysosomal activity at 10 to 100 uM after 24 hrs by neutral red dye-based assay; assay type: cell-based; settings: dose 10-100 µM; outline: as §2
[8] = Cytotoxicity against Wistar rat splenocytes assessed as reduction in cell viability at 100 uM after 24 hrs by MTT assay; assay type: tissue-based; settings: splenocyte; outline: as §1
Peritoneal macrophage [9] = assay: Cytotoxicity against Wistar rat peritoneal macrophages assessed as reduction in cell viability at 100 uM after 24 hrs by MTT assay; assay type: cell-based; outline: as §1
Peritoneal macrophage [10] = assay: Cytotoxicity against Wistar rat peritoneal macrophages assessed as lysosomal activity at 100 uM after 24 hrs by neutral red dye-based assay; assay type: cell-based; outline: as §2

## CC/C=C/C=C/C=C/C=C\CCCCOC(=O)[C@H](O)C(C)C
[1]
  Activity: Non-Toxic
[2]
  Activity: Non-Toxic
Peritoneal macrophage [3]
  Activity: Non-Toxic
Peritoneal macrophage [4]
  Activity: Non-Toxic
Peritoneal macrophage [5]
  inhibition: Active

## CC/C=C/C=C/C=C/C=C\CCCCOC(=O)[C@H](OC(C)=O)C(C)C
[1]
  Activity: Non-Toxic
[2]
  Activity: Non-Toxic
Peritoneal macrophage [3]
  Activity: Non-Toxic
Peritoneal macrophage [4]
  Activity: Non-Toxic

## COc1ccc(C[C@H]2COC(=O)[C@@H]2Cc2ccc(OC)c(OC)c2)cc1OC
[6]
  Activity: Non-Toxic
Peritoneal macrophage [7]
  Activity: Non-Toxic

## CC/C=C/C=C/C=C/C=C/[C@@H]1CCC(=O)O1
[8]
  Activity: Toxic
[6]
  Activity: Toxic
Peritoneal macrophage [9]
  Activity: Toxic
Peritoneal macrophage [10]
  Activity: Toxic
Peritoneal macrophage [5]
  inhibition: Active
